A value given as a limit tells only on which side of the number the result lay.

Assay [1] has as its target 5-hydroxytryptamine receptor 2A (Rattus norvegicus) (UniProt P14842). The experiment in a line: Displacement of [3H]ketanserin from Sprague-Dawley rat brain cortex serotonin 5-HT2A receptor at 0.00001 uM after 15 mins by liquid scintillation counting.
Assay [2] shares this target. The assay is described as follows: Displacement of [3H]ketanserin from Sprague-Dawley rat brain cortex serotonin 5-HT2A receptor at 0.0000001 uM after 15 mins by liquid scintillation counting.
Assay [3] concerns the target T1, Adrenergic receptor alpha-1 (Rattus norvegicus, UniProt P15823+P23944+P43140).
T1 sequence (P15823 whole entry): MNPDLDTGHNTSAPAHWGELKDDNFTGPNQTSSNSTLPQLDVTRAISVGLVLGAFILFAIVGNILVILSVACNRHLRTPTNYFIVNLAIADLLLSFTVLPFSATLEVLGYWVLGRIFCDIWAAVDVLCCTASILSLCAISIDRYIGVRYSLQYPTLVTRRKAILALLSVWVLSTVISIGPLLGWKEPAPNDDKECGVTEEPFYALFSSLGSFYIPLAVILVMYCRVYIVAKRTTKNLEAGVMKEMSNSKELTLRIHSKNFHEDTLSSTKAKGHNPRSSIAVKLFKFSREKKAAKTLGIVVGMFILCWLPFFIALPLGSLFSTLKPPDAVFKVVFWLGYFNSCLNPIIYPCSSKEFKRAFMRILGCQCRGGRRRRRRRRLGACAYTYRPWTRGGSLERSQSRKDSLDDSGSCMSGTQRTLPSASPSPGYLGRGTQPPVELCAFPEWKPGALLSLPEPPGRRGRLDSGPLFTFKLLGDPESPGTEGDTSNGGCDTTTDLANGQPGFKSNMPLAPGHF
T1 sequence (P23944 whole entry): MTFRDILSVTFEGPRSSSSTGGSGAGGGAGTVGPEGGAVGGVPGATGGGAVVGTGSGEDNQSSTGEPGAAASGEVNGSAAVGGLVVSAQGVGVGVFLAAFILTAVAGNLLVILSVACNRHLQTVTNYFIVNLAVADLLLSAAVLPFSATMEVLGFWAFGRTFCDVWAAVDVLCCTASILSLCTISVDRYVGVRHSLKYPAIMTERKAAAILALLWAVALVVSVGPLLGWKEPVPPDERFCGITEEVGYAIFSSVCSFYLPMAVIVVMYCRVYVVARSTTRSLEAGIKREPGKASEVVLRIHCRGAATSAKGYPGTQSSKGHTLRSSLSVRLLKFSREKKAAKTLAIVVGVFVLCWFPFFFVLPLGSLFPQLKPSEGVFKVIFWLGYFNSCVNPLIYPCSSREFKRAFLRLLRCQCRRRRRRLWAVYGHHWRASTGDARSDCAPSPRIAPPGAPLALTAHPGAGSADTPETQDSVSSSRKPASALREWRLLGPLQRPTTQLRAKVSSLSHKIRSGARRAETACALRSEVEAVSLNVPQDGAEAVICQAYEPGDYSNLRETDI
T1 sequence (P43140 whole entry): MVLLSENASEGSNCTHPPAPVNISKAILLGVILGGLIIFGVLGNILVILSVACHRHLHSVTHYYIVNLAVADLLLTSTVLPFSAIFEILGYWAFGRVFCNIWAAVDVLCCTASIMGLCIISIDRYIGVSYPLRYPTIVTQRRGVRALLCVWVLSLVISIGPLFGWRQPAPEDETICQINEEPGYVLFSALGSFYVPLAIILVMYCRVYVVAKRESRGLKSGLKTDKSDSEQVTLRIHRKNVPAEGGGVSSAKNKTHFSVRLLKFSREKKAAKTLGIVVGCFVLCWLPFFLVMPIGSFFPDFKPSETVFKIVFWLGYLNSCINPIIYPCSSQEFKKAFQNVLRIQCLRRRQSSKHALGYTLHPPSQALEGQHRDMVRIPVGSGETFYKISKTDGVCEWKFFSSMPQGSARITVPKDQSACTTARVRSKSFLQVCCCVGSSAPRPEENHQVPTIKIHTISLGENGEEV
The assay is described as follows: Displacement of [3H]prazosin from rat brain cortex adrenergic alpha1 receptor after 30 mins by liquid scintillation counting. In a few lines:
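Brain cortex homogenized in 50 mM Tris-HCl pH 7.2, spun twice at 50,000 g, resuspended in Tris-HCl pH 7.4. 0.4 nM [3H]prazosin final, 10 mg fresh tissue, 30 min at 25 °C. Nonspecific binding with phentolamine. GF/B filtration. Ki by Cheng-Prusoff from six-point triplicate curves.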

The target of assay [4] is 5-hydroxytryptamine receptor 2A (Rattus norvegicus) (UniProt P14842). The experiment in a line: Displacement of [3H]ketanserin from Sprague-Dawley rat brain cortex serotonin 5-HT2A receptor at 0.001 uM after 15 mins by liquid scintillation counting. A general note: Displacement assays read how much labelled ligand stays bound in the presence of the test substance.
Sequence of 5-hydroxytryptamine receptor 2A (Rattus norvegicus) (P14842 whole entry): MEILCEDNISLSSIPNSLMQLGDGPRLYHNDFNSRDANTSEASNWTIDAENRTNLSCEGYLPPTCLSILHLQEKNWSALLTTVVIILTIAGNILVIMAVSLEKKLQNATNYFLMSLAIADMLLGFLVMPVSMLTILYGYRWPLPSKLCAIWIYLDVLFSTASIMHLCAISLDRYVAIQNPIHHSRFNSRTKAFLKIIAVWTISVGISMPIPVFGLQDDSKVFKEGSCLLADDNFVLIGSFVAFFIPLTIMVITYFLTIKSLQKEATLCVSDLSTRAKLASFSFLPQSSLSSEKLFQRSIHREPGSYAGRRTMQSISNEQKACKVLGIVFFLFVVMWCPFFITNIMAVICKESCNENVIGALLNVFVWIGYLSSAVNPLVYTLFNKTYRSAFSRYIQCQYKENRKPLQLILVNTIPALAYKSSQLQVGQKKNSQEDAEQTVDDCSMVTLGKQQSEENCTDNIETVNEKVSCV
Assay [5] has as its target T2, Adrenergic receptor alpha-2 (Rattus norvegicus, UniProt P22086+P19328+P22909).
T2 sequence (P22086 whole entry): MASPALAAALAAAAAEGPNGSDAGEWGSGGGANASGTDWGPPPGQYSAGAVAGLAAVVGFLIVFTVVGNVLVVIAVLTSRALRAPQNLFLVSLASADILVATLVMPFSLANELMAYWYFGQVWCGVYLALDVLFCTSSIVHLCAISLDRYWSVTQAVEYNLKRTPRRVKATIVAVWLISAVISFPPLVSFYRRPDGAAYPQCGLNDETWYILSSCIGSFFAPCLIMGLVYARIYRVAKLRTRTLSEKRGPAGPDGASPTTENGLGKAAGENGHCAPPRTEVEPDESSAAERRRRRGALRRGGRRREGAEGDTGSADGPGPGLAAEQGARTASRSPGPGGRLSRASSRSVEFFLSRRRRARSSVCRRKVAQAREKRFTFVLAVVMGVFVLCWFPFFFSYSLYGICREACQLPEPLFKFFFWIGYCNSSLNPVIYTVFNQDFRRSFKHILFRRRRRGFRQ
T2 sequence (P19328 whole entry): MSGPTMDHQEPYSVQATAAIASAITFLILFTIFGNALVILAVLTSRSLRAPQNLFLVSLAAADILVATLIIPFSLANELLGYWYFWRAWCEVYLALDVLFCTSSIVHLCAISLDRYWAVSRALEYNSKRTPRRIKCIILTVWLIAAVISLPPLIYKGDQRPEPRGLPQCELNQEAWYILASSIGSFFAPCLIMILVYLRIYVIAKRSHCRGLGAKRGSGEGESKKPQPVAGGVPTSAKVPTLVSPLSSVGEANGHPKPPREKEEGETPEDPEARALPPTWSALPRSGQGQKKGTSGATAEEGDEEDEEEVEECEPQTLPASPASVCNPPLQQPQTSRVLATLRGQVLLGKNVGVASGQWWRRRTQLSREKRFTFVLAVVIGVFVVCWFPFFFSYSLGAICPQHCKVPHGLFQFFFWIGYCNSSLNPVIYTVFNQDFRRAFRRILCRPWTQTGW
T2 sequence (P22909 whole entry): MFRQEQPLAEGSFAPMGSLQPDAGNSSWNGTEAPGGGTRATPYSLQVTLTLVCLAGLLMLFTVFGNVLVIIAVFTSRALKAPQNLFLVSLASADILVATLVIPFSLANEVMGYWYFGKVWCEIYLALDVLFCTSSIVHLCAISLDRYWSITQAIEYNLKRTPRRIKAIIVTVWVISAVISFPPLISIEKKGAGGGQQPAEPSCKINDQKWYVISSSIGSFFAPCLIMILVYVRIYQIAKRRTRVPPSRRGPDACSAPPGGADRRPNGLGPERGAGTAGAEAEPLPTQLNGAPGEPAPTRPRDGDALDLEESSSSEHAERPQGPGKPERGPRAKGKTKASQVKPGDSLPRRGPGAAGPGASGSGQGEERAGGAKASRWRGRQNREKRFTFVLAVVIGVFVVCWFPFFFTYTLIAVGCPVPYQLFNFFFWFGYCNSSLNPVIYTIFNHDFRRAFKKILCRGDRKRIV
The assay is described as follows: Displacement of [3H]yohimbine from rat brain cortex adrenergic alpha2 receptor after 30 mins by liquid scintillation counting. In a few lines:
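Cortex homogenized in 5 mM Tris-HCl, 5 mM EDTA pH 7.3, spun three times at 50,000 g, resuspended in 50 mM Tris-HCl, 0.5 mM EDTA pH 7.5. [3H]yohimbine 1 nM final, 10 mg fresh tissue, 30 min at 25 °C. Phentolamine defined nonspecific binding. Ki by Cheng-Prusoff.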

Assay [6] addresses T3, 5-hydroxytryptamine receptor 2C (Rattus norvegicus, UniProt P08909).
T3 sequence (P08909 whole entry): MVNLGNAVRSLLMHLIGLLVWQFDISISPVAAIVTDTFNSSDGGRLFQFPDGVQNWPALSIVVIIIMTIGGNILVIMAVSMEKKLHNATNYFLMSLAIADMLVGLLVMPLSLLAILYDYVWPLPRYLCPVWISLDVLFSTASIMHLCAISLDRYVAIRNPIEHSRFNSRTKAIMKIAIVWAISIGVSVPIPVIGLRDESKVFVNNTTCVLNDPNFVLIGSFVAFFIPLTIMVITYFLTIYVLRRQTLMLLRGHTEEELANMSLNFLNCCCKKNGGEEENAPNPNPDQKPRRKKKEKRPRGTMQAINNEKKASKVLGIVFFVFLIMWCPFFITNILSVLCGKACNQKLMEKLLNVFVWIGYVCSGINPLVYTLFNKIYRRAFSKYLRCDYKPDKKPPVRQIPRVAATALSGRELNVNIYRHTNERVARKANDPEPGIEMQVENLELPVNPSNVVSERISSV
The experiment in a line: Displacement of [3H]mesulergine from Sprague-Dawley rat brain cortex serotonin 5-HT2C receptor after 15 mins by liquid scintillation counting in presence of 5-HT2A blocker, spiperone. In a few lines:
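Male Sprague-Dawley rat frontal cortex membranes (Tris-HCl/EDTA/MgCl2 pH 7.4, ascorbate, pargyline). 100 nM spiperone in all tubes to block 5-HT2A sites. Mianserin defined nonspecific binding. 15 min at 37 °C, PEI-soaked glass fibre filtration. Six compound concentrations in triplicate. Ki by Cheng-Prusoff.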

In assay [7] the target is D(1A) dopamine receptor (Rattus norvegicus, UniProt P18901). The experiment in a line: Displacement of [3H]SCH-23390 from rat corpora striatum dopamine D1 receptor after 15 mins by liquid scintillation counting. In a few lines:
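Rat corpora striata homogenized in 50 mM Tris-HCl pH 7.7, spun twice at 50,000 g. Resuspended in Tris-HCl with NaCl, KCl, CaCl2, MgCl2, ascorbic acid and pargyline. 0.4 nM [3H]SCH-23390 final, 3 mg fresh tissue, 15 min at 37 °C. Nonspecific binding with piflutixol. Ki by Cheng-Prusoff from triplicate six-point curves.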

Assay [8] concerns the target 5-hydroxytryptamine receptor 2A (Rattus norvegicus, UniProt P14842). The experiment in a line: Displacement of [3H]ketanserin from Sprague-Dawley rat brain cortex serotonin 5-HT2A receptor after 15 mins by liquid scintillation counting. The following applies: read-out: Ki. In a few lines: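 Male Sprague-Dawley rat frontal cortex membranes in 50 mM Tris-HCl, 0.5 mM EDTA, 10 mM MgCl2 pH 7.4, with 0.1% ascorbate and pargyline. 0.4 nM [3H]ketanserin, 5 mg wet tissue, 15 min at 37 °C. Filtered on PEI-soaked glass fibre. Six compound concentrations in triplicate. IC50 converted to Ki by Cheng-Prusoff.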

The target in assay [9] is T4, 5-hydroxytryptamine receptor 1A (Rattus norvegicus, UniProt P19327).
T4 sequence (P19327 whole entry): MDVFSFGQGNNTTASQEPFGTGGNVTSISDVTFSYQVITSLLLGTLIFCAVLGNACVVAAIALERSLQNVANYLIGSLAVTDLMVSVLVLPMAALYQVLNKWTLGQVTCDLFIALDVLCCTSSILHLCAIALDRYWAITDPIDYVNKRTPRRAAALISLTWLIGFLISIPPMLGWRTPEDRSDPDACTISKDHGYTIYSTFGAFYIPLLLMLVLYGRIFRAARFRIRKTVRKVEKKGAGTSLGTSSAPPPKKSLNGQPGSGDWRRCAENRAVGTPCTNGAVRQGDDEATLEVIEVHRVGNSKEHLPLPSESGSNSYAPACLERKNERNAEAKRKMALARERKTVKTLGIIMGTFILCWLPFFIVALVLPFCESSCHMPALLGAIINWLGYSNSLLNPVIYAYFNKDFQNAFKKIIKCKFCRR
The experiment in a line: Displacement of [3H]-8-OH-DPAT from Sprague-Dawley rat brain cortex serotonin 5-HT1A receptor after 30 mins by liquid scintillation counting. The following applies: read-out: Ki. In a few lines: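 Male Sprague-Dawley rat (180-220 g) cerebral cortex homogenized in 50 mM Tris-HCl pH 7.7, spun 50,000 g. [3H]-8-OH-DPAT 0.1 nM final, 30 min at 37 °C, GF/B filtration. Test compounds in ethanol or 5% DMSO, six concentrations in triplicate. IC50 by curve fitting, Ki by Cheng-Prusoff using Scatchard-derived KD.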

For assay [10], the target named is D(2) dopamine receptor (Rattus norvegicus, UniProt P61169). The experiment in a line: Displacement of [3H]spiperone from rat corpora striatum dopamine D2 receptor after 15 mins by liquid scintillation counting. In a few lines:
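Corpora striata membranes in Tris-HCl buffer containing NaCl, KCl, CaCl2, MgCl2, ascorbic acid and pargyline. [3H]spiperone 0.4 nM final, 3 mg fresh tissue, incubated 15 min at 37 °C. GF/B filtration, scintillation counting. Six concentrations in triplicate. IC50 converted to Ki via Cheng-Prusoff.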

Sequence of D(1A) dopamine receptor (P18901 whole entry): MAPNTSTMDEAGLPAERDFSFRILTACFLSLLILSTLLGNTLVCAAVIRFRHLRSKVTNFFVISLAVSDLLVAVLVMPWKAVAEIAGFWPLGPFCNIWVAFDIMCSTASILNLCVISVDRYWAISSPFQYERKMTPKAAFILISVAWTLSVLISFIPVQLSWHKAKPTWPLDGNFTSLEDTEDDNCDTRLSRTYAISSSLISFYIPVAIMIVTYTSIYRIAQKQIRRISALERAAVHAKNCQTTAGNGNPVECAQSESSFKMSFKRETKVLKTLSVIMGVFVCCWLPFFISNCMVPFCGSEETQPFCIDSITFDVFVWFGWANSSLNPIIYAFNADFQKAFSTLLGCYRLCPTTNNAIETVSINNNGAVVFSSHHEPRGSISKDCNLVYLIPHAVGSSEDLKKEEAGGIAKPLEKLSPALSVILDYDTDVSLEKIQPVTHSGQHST
Sequence of D(2) dopamine receptor (P61169 whole entry): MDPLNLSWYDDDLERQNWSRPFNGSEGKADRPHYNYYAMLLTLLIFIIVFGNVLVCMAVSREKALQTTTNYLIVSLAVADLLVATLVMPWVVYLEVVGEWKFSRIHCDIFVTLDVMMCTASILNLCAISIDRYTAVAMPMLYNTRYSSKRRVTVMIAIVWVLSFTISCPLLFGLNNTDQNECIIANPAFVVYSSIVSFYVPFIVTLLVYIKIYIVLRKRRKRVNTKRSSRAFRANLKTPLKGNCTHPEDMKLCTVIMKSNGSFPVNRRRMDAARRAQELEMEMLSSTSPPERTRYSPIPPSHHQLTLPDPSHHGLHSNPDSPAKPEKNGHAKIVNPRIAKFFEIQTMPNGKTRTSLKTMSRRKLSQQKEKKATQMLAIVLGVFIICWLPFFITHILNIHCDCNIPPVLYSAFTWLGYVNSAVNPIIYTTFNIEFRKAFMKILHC
Sequence of 5-hydroxytryptamine receptor 2A (P14842 whole entry): as the sequence (P14842 whole entry) above

Take `N#C/N=C(\NCCCN1CCN(c2cccc(Cl)c2)CC1)c1ccccn1`: the results for the inhibition in [1], in [2] and in assay [4] were 68.8%, 45.3% and 95.1%, respectively. For the same molecule, the figures for the Ki in assay [3] and in assay [5] were 174 nM and 1360 nM, respectively.
As for `N#C/N=C(\NCCCN1CCN(C(=O)c2ccco2)CC1)c1ccccn1`, the inhibition constant (Ki) result in assay [6] was “Not Active”; in assay [7] it was “Not Active”; in assay [8] it was 21.5 nM; in assay [9] it was greater than 10000 nM; in assay [10] it was “Not Active”; in [5], greater than 10000 nM.

For orientation: inhibition means how much of the control response was suppressed. A lower inhibition goes with little suppression. As a reminder, the Ki is a measure of affinity in units of concentration, obtained from inhibition or displacement.
